Laboratory results taken from ChEMBL document CHEMBL1921735, “Antibacterial optimization of 4-aminothiazolyl analogues of the natural product GE2270 A: identification of the cycloalkylcarboxylic acids” (J Med Chem, 2011).
In brackets after ≈: the same amount, converted by molar mass. Activity calls are given as the source filed them.

Columns and labels:
[1] = tested on: Enterococcus faecalis; assay: Antibacterial activity against Enterococcus faecalis ATCC 29212 by CLSI M07-A8 method; type: functional
Method in brief: (§1)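 Broth microdilution MIC run per CLSI M07-A8 (2009).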

[2] = tested on: Enterococcus faecium; assay: Antibacterial activity against Enterococcus faecium 7130724 by CLSI M07-A8 method; type: functional; method in brief: as §1
[3] = tested on: Staphylococcus aureus; assay: Antibacterial activity against methicillin-resistant Staphylococcus aureus isolate A4.018 by CLSI M07-A8 method; type: functional
[4] = tested on: Streptococcus pyogenes; assay: Antibacterial activity against Streptococcus pyogenes ATCC BAA-595 by CLSI M07-A8 method; type: functional; method in brief: as §1
[5] = tested on: Streptococcus pneumoniae; assay: Antibacterial activity against Streptococcus pneumoniae by CLSI M07-A8 method; type: functional, organism-based; method in brief: as §1
[6] = tested on: Escherichia coli; assay: Antibacterial activity against Escherichia coli S30 assessed as inhibition of protein synthesis after 2 hrs by luminescence analysis; conditions: S30, 2 h
[7] = tested on: Staphylococcus aureus; assay: Antibacterial activity against Staphylococcus aureus ATCC 01001 infected in thigh of CD1 mouse assessed as prevention of colony formation at 32 mg/kg, ip administered 2 hrs post infection measured after 12 hrs; type: functional, organism-based; parameters: dose 32 mg/kg
Method in brief: (§2)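 Female CD1 mice (21−25 g), made neutropenic with cyclophosphamide ip at 150 mg/kg (day −4) and 100 mg/kg (day −1). Left thigh infected im with 0.05 mL S. aureus ATCC 01001 (7.5 × 10^5 cfu/thigh), grown 16 h at 36 °C in cation-supplemented Mueller Hinton. Treatment given 2 h post-infection, four mice per group. At 12 or 24 h thighs were excised, homogenized in 0.9% NaCl, serially diluted and plated on blood agar for cfu.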

[8] = tested on: Staphylococcus aureus; assay: Antibacterial activity against Staphylococcus aureus ATCC 01001 infected in thigh of CD1 mouse assessed as prevention of colony formation at 32 mg/kg, ip administered 2 hrs post infection measured after 24 hrs; type: functional, organism-based; parameters: dose 32 mg/kg; method in brief: as §2
[9] = tested on: Staphylococcus aureus; assay: Antibacterial activity against GE2270-A-resistant Staphylococcus aureus harboring tufA G258D mutant gene by CLSI M07-A8 method; type: functional
[10] = tested on: Staphylococcus aureus; assay: Antibacterial activity against Staphylococcus aureus ATCC 49951 infected in CD1 mouse assessed as protection against bacterial infection administered 5 hrs post infection measured on day 5; type: functional
Method in brief: (§3)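 Mouse lethal systemic infection: ip injection of 1 × 10^8 cfu/mouse (10−100× minimal lethal dose), E. faecalis in 50% sterile rat fecal extract, S. aureus in 0.9% NaCl. Therapy by tail-vein bolus at several doses, six mice per group. Started immediately for E. faecalis; at 1 and 5 h post-inoculation for S. aureus.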

[11] = tested on: Enterococcus faecalis; assay: Antibacterial activity against Enterococcus faecalis isolate NB04025 infected in CD1 mouse assessed as protection against bacterial infection administered immediately after infection measured on day 5; type: functional; conditions: isolate NB04025, 120 h; method in brief: as §3
[12] = tested on: Staphylococcus aureus; assay: Bacteriostatic activity against Staphylococcus aureus ATCC 01001 infected in thigh of CD1 mouse assessed as prevention of colony formation at 80 mg/kg, po administered 2 hrs post infection measured after 12 hrs; type: functional, organism-based; parameters: dose 80 mg/kg; method in brief: as §2
[13] = tested on: Staphylococcus aureus; assay: Bacteriostatic activity against Staphylococcus aureus ATCC 01001 infected in thigh of CD1 mouse assessed as prevention of colony formation at 80 mg/kg, po administered 2 hrs post infection measured after 24 hrs; type: functional, organism-based; parameters: dose 80 mg/kg; method in brief: as §2
[14] = Chemical stability of the compound in 15% v/v NaOH, 5% PEG-300, 0.9% saline, 55% v/v water at pH 7.2 to 7.8; type: physicochemical; conditions: buffer

SMILES	MIC [1]	MIC [2]	MIC [3]	MIC [4]	Activity [5]	IC50 [6]	Activity [7]	Activity [8]	Activity [9]	ED50 [10]	ED50 [11]	Activity [12]	Activity [13]	Stability [14]
CNC(=O)C[C@@H]1NC(=O)c2csc(n2)-c2ccc(-c3nc(NC(=O)CCCCN)cs3)nc2-c2csc(n2)-c2csc(n2)[C@H]([C@@H](O)c2ccccc2)NC(=O)CNC(=O)c2nc(sc2COC)[C@H](C(C)C)NC(=O)c2nc1sc2C	0.5 µg/mL (≈ 0.418 µM)	1 µg/mL (≈ 0.836 µM)	1 µg/mL (≈ 0.836 µM)	4 µg/mL (≈ 3.35 µM)	Active	1.9 µM	–	–	–	–	–	–	–	–
CCCCCCCCCC(=O)N[C@@H](Cc1c[nH]c2ccccc12)C(=O)N[C@H](CC(N)=O)C(=O)N[C@@H](CC(=O)O)C(=O)N[C@@H]1C(=O)NCC(=O)N[C@@H](CCCN)C(=O)N[C@@H](CC(=O)O)C(=O)N[C@H](C)C(=O)N[C@@H](CC(=O)O)C(=O)NCC(=O)N[C@H](CO)C(=O)N[C@@H]([C@H](C)CC(=O)O)C(=O)N[C@@H](CC(=O)c2ccccc2N)C(=O)O[C@@H]1C	–	–	–	–	–	–	Active	Active	–	–	–	–	–	–
CNC(=O)C[C@@H]1NC(=O)c2csc(n2)-c2ccc(-c3nc(NC(=O)CCCCC(=O)O)cs3)nc2-c2csc(n2)-c2csc(n2)[C@H]([C@@H](O)c2ccccc2)NC(=O)CNC(=O)c2nc(sc2COC)[C@H](C(C)C)NC(=O)c2nc1sc2C	0.06 µg/mL (≈ 0.049 µM)	0.125 µg/mL (≈ 0.102 µM)	0.125 µg/mL (≈ 0.102 µM)	4 µg/mL (≈ 3.27 µM)	Active	1.2 µM	–	–	inactive	10.5 mg/kg	5.5 mg/kg	–	–	–
CNC(=O)C[C@@H]1NC(=O)c2csc(n2)-c2ccc(-c3nc(NC(=O)CCCN(C)C)cs3)nc2-c2csc(n2)-c2csc(n2)[C@H]([C@@H](O)c2ccccc2)NC(=O)CNC(=O)c2nc(sc2COC)[C@H](C(C)C)NC(=O)c2nc1sc2C	0.5 µg/mL (≈ 0.413 µM)	1 µg/mL (≈ 0.827 µM)	1 µg/mL (≈ 0.827 µM)	4 µg/mL (≈ 3.31 µM)	Active	2.6 µM	–	–	–	–	–	–	–	–
CC(=O)NC[C@H]1CN(c2ccc(N3CCOCC3)c(F)c2)C(=O)O1	–	–	–	–	–	–	–	–	–	–	–	Active	Active	–
CNC(=O)C[C@@H]1NC(=O)c2csc(n2)-c2ccc(-c3nc(NC(=O)CCCCC(=O)OC)cs3)nc2-c2csc(n2)-c2csc(n2)[C@H]([C@@H](O)c2ccccc2)NC(=O)CNC(=O)c2nc(sc2COC)[C@H](C(C)C)NC(=O)c2nc1sc2C	4 µg/mL (≈ 3.23 µM)	2 µg/mL (≈ 1.61 µM)	> 32 µg/mL	> 32 µg/mL	Active	> 32 µM	–	–	–	–	–	–	–	–
CNC(=O)C[C@@H]1NC(=O)c2csc(n2)-c2ccc(-c3nc(NC(=O)O[C@H]4CC[C@H](C(=O)O)CC4)cs3)nc2-c2csc(n2)-c2csc(n2)[C@H]([C@@H](O)c2ccccc2)NC(=O)CNC(=O)c2nc(sc2COC)[C@H](C(C)C)NC(=O)c2nc1sc2C	0.06 µg/mL (≈ 0.0474 µM)	0.03 µg/mL (≈ 0.0237 µM)	0.125 µg/mL (≈ 0.0987 µM)	2 µg/mL (≈ 1.58 µM)	Active	–	–	–	–	4.3 mg/kg	0.2 mg/kg	–	–	> 1 weeks
CNC(=O)C[C@@H]1NC(=O)c2csc(n2)-c2ccc(-c3nc(NC(=O)CCCCP(=O)(O)O)cs3)nc2-c2csc(n2)-c2csc(n2)[C@H]([C@@H](O)c2ccccc2)NC(=O)CNC(=O)c2nc(sc2COC)[C@H](C(C)C)NC(=O)c2nc1sc2C	> 32 µg/mL	> 32 µg/mL	> 32 µg/mL	> 32 µg/mL	Active	1.5 µM	–	–	–	–	–	–	–	–
CNC(=O)C[C@@H]1NC(=O)c2csc(n2)-c2ccc(-c3nc(NC(=O)OCCOCCOCCOC)cs3)nc2-c2csc(n2)-c2csc(n2)[C@H]([C@@H](O)c2ccccc2)NC(=O)CNC(=O)c2nc(sc2COC)[C@H](C(C)C)NC(=O)c2nc1sc2C	0.5 µg/mL (≈ 0.389 µM)	0.5 µg/mL (≈ 0.389 µM)	4 µg/mL (≈ 3.11 µM)	> 32 µg/mL	Active	10.8 µM	–	–	–	–	–	–	–	–
CNC(=O)C[C@@H]1NC(=O)c2csc(n2)-c2ccc(-c3nc(NC(=O)CCCO)cs3)nc2-c2csc(n2)-c2csc(n2)[C@H]([C@@H](O)c2ccccc2)NC(=O)CNC(=O)c2nc(sc2COC)[C@H](C(C)C)NC(=O)c2nc1sc2C	0.5 µg/mL (≈ 0.423 µM)	0.5 µg/mL (≈ 0.423 µM)	1 µg/mL (≈ 0.846 µM)	> 32 µg/mL	Active	> 16 µM	–	–	–	–	–	–	–	–
CNC(=O)C[C@@H]1NC(=O)c2csc(n2)-c2ccc(-c3nc(NC(=O)C(F)(F)F)cs3)nc2-c2csc(n2)-c2csc(n2)[C@H]([C@@H](O)c2ccccc2)NC(=O)CNC(=O)c2nc(sc2COC)[C@H](C(C)C)NC(=O)c2nc1sc2C	1 µg/mL (≈ 0.839 µM)	1 µg/mL (≈ 0.839 µM)	> 32 µg/mL	> 32 µg/mL	Active	> 32 µM	–	–	–	–	–	–	–	–
CNC(=O)C[C@@H]1NC(=O)c2csc(n2)-c2ccc(-c3nc(NC(=O)OCCCC(N)=O)cs3)nc2-c2csc(n2)-c2csc(n2)[C@H]([C@@H](O)c2ccccc2)NC(=O)CNC(=O)c2nc(sc2COC)[C@H](C(C)C)NC(=O)c2nc1sc2C	0.25 µg/mL (≈ 0.204 µM)	0.25 µg/mL (≈ 0.204 µM)	0.5 µg/mL (≈ 0.408 µM)	> 32 µg/mL	Active	2.4 µM	–	–	–	–	–	–	–	–
CNC(=O)C[C@@H]1NC(=O)c2csc(n2)-c2ccc(-c3nc(NC(=O)OCCCC(=O)O)cs3)nc2-c2csc(n2)-c2csc(n2)[C@H]([C@@H](O)c2ccccc2)NC(=O)CNC(=O)c2nc(sc2COC)[C@H](C(C)C)NC(=O)c2nc1sc2C	0.03 µg/mL (≈ 0.0245 µM)	0.06 µg/mL (≈ 0.0489 µM)	0.06 µg/mL (≈ 0.0489 µM)	1 µg/mL (≈ 0.815 µM)	Active	–	–	–	inactive	5.4 mg/kg	3.1 mg/kg	–	–	–
